The source made the active and inactive calls. The calls are words filed in the database; no cut-off is given here.
What was measured:
[1] = target: T1, Myeloblastin (Homo sapiens) (UniProt P24158); assay: Inhibition of human PR3 at inhibitor to enzyme ratio of 500 after 30 mins
T1 sequence (whole entry): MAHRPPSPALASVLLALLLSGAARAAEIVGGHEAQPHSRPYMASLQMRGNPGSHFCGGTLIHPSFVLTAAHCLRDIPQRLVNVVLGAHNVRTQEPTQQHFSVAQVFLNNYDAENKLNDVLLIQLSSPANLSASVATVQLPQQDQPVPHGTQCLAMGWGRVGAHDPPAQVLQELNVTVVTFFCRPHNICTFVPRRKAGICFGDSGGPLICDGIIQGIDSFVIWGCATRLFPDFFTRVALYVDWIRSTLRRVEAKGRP
Outline: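 PR3 (34.5 nM final, from 0.1 M phosphate pH 6.50 stock) preincubated 30 min with inhibitor at [I]/[E] 500 (8.62 μM final). Buffer 0.1 M HEPES/0.5 M NaCl pH 7.25 with DMSO and DTNB. Substrate Boc-Ala-Ala-NVa-SBzl; absorbance read at 410 nm for 2 min. % remaining activity = (v/v0)×100 against a DMSO-only run; duplicate or triplicate.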

[2] = target: T2, Neutrophil elastase (Homo sapiens) (UniProt P08246); assay: Inhibition of human neutrophil elastase assessed as ratio of observed rate constant to drug concentration by incubation method; design: unit not given here
T2 sequence (whole entry): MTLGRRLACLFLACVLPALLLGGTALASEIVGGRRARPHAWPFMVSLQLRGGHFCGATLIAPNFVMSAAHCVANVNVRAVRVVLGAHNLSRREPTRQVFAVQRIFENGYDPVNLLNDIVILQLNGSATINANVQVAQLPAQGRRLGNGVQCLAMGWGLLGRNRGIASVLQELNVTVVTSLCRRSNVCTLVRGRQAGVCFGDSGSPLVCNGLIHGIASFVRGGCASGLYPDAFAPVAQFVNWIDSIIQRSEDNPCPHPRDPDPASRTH
Outline: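 HNE incubated with excess inhibitor in 0.1 M HEPES/0.5 M NaCl pH 7.25 with DMSO in a constant-temperature bath (stocks: 70 μM enzyme, 3.5 mM inhibitor). Aliquots taken over time and assayed with MeOSuc-AAPV-pNA, read at 410 nm for 60 s. kobs taken from ln([E]t/[E]0) = −kobs·t; reported as kobs/[I].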

[3] = target: T2, Neutrophil elastase (Homo sapiens); assay: Inhibition of human neutrophil elastase at inhibitor to enzyme ratio of 500 after 30 mins
Outline: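 HNE treated with inhibitor for 30 min at [I]/[E] ratio 500. Residual activity then measured with MeOSuc-AAPV-pNA in 0.1 M HEPES/0.5 M NaCl pH 7.25, reading absorbance at 410 nm.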

[4] = target: T2, Neutrophil elastase (Homo sapiens); assay: Irreversible inhibition of human neutrophil elastase at 37 uM; details: TDE = time-dependent effect
Outline: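 Inhibitor (37 μM) incubated with HNE (700 nM) in 0.1 M HEPES/0.5 M NaCl pH 7.25, 1% DMSO. Aliquots taken over time and assayed with MeOSuc-AAPV-pNA at 410 nm. Results plotted as percent remaining activity versus time.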

[5] = target: T2, Neutrophil elastase (Homo sapiens); assay: Inhibition of human neutrophil elastase assessed as ratio of kinact to Ki by progressive curve method
Outline: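 Progress curves run with 10 nM HNE and 105 μM MeOSuc-AAPV-pNA in 0.1 M HEPES/0.5 M NaCl pH 7.25, 2.5% DMSO, over several [I]/[E] ratios. p-Nitroaniline release followed continuously at 410 nm. kobs obtained by nonlinear fit of A vs t; kobs/[I] corrected for substrate concentration to give kinact/KI. Duplicate determinations.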

Row | Structure (SMILES) | inhibition [1] | Ratio [2] | inhibition [3] | Activity [4] | Ratio [5]
1 | CCC[C@H]1C(=O)N(C(CCC(=O)OC)Sc2ccc(Cl)cc2)S(=O)(=O)N1C (stereo partly drawn) | inactive | 20 | Active |  | 
2 | CCC[C@H]1C(=O)N(C(CCC(=O)OC)Sc2ccc(NC(=O)OC(C)(C)C)cc2)S(=O)(=O)N1C (stereo partly drawn) | inactive | 170 | Active |  | 
3 | CCC[C@H]1C(=O)N(C(CCC(=O)OC)Sc2ccc(OC)cc2)S(=O)(=O)N1C (stereo partly drawn) | inactive | 70 | Active |  | 
4 | CCC[C@H]1C(=O)N(C(CCC(=O)OC)Sc2ccc(F)cc2)S(=O)(=O)N1C (stereo partly drawn) | inactive | 320 | Active |  | 
5 | CCC[C@H]1C(=O)N(C(CCC(=O)OC)Sc2ccc(NC(=O)CCC(=O)O)cc2)S(=O)(=O)N1C (stereo partly drawn) | inactive | 300 | Active |  | 
6 | CCC[C@H]1C(=O)N(C(CCC(=O)OC)Sc2ccc(NC(=O)NCCc3ccccc3)cc2)S(=O)(=O)N1C (stereo partly drawn) | inactive | 150 | Active |  | 
7 | COC(=O)CCC(Sc1ccc(Cl)cc1)N1C(=O)[C@H](CC(C)C)N(C)S1(=O)=O (stereo partly drawn) | inactive |  | Active | tde | 4580
8 | CCC[C@H]1C(=O)N(C(CCC(=O)OC)Sc2ccc(N)cc2)S(=O)(=O)N1C (stereo partly drawn) | inactive | 110 | Active |  | 
9 | CCC[C@H]1C(=O)N(C(CCC(=O)OC)Sc2ccc(NC(=O)c3ccccc3C(=O)O)cc2)S(=O)(=O)N1C (stereo partly drawn) | inactive | 260 | Active |  | 
